Publication PMC9177960 (Nucleic Acids Research, 2022)

Columns and labels:
[1] = system: MurR binding to the operator site; conditions: previous studies; cited from earlier work
MurR = target: T1, MurR (Escherichia coli, UniProt P77245); assay: ITC binding between MurR and ligands
T1 sequence (P77245 1-285): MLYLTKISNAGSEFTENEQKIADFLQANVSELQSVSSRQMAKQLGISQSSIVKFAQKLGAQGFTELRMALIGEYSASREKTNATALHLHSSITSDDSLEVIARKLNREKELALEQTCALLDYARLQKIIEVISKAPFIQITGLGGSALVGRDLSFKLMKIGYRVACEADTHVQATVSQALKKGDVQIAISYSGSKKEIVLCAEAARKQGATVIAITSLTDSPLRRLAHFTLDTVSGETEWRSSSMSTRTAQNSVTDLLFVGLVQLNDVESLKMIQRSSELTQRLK
Outline: (§1)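 MurR (wild type or point mutant) was expressed from pET28a in E. coli BL21(DE3), His6-tag removed with HRV3C, and gel-filtered. Protein at 50 µM in the cell; ligand at 500 µM in the syringe. Both were in 100 mM NaCl, 10 mM Tris-HCl pH 7.5, 1 mM DTT. Run at 25 °C, stirring 750 rpm, 120 s between injections. Data background-subtracted to give association constants; triplicate runs.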

mutant MurR proteins = assay: ITC binding of GlcNAc-6-P to mutant MurR proteins; set-up: species or system Escherichia coli; conditions: mutant proteins of Supplementary Figure S14A and B
Outline: as §1

[2] = target: T2, MurR/operator DNA complex (Escherichia coli, UniProt P77245); assay: EMSA of MurR with murR-murQ intergenic region DNA; format: biochemical; conditions: for effect on MurR-DNA binding at high concentration: EMSA, 1, 10, 20, 40 mM, effect of GlcNAc-6-P at 40 mM
T2 sequence (P77245 1-285): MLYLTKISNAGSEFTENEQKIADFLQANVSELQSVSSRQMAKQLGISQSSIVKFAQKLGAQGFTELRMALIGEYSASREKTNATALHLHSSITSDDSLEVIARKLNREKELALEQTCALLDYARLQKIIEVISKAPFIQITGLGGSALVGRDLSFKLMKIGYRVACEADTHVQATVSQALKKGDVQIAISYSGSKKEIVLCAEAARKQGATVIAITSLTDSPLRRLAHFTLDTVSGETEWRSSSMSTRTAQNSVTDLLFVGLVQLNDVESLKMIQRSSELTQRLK

[3] = system: mutant MurR proteins/promoter DNA complexes; assay: EMSA of mutant MurR proteins with promoter DNA; format: biochemical, Escherichia coli; conditions: all MurR proteins (WT and mutants) at the tested concentrations
[4] = system: MurR-controlled eGFP expression (pUC19-murR-eGFP); assay: CFPS eGFP fluorescent quantitation assay, WT MurR; format: biochemical, Escherichia coli; conditions: plasmid 5.8 nM, protein 1:100 molar ratio, different ligand concentrations
Outline: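 Reporter plasmid: T7 promoter, RBS, eGFP coding sequence and the murQ–murR intergenic region. MurR proteins were expressed in E. coli BL21(DE3) with an N-terminal His6 tag, which was cleaved off by HRV3C protease, then purified by size exclusion. In cell-free protein synthesis, 5.8 nM plasmid was mixed with protein at a 1:100 plasmid:protein molar ratio and graded MurNAc-6-P or GlcNAc-6-P. eGFP fluorescence was read on a real-time PCR instrument, in triplicate.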

SEC + AUC = target: the molecule itself; assay: SEC + AUC
crystal structure = target: the molecule itself; assay: crystal structure

CC(=O)N[C@H]1C(O)O[C@H](CO)[C@@H](O)[C@@H]1O[C@H](C)C(=O)N[C@@H](C)C(=O)N[C@H](CCC(=O)O)C(N)=O (mixture of isomers) [muramyl dipeptide]
effect on MurR binding to the operator [1]: no effect

CC(=O)N[C@H]1C(O)O[C@H](COP(=O)(O)O)[C@@H](O)[C@@H]1O (stereo partly shown) [GlcNAc-6-P, N-acetylglucosamine-6-phosphate]
Kd (MurR): 17.6 µM | association constant (Ka) values compared with WT MurR (mutant MurR proteins): Smaller | relief of the retardation of DNA migration ([2]; EMSA, 200 nM MurR, ligand 1, 10, 100, 1000 μM): negligible | effect on MurR-DNA binding at high concentration [2]: a certain portion of the DNA was dissociated from MurR | sensitivity of MurR/DNA complexes to ligand [3]: insensitive | effect on eGFP fluorescence [4]: made no visible difference | effect on MurR binding to the operator [1]: no effect

CC(=O)N[C@@H]1[C@@H](O)[C@H](O)[C@@H](CO)O[C@H]1O [GlcNAc, N-acetylglucosamine]
interaction with MurR in ITC (MurR; ligand titrated into WT MurR): no interaction | effect on MurR binding to the operator [1]: no effect

O=S(=O)([O-])[O-].[Na+].[Na+] [sodium sulfate]
effect on MurR-DNA binding at high concentration [2]: not affected

B1: full-length MurR (natural protein, Escherichia coli MG1655, UniProt P77245 1-285, looked up)
chain: MLYLTKISNAGSEFTENEQKIADFLQANVSELQSVSSRQMAKQLGISQSSIVKFAQKLGAQGFTELRMALIGEYSASREKTNATALHLHSSITSDDSLEVIARKLNREKELALEQTCALLDYARLQKIIEVISKAPFIQITGLGGSALVGRDLSFKLMKIGYRVACEADTHVQATVSQALKKGDVQIAISYSGSKKEIVLCAEAARKQGATVIAITSLTDSPLRRLAHFTLDTVSGETEWRSSSMSTRTAQNSVTDLLFVGLVQLNDVESLKMIQRSSELTQRLK
stoichiometry N (SEC + AUC): 4

B2: truncated protein MurRT2 (D95 to K285) (domain or fragment, Escherichia coli MG1655, UniProt P77245 95-285, looked up)
chain: DDSLEVIARKLNREKELALEQTCALLDYARLQKIIEVISKAPFIQITGLGGSALVGRDLSFKLMKIGYRVACEADTHVQATVSQALKKGDVQIAISYSGSKKEIVLCAEAARKQGATVIAITSLTDSPLRRLAHFTLDTVSGETEWRSSSMSTRTAQNSVTDLLFVGLVQLNDVESLKMIQRSSELTQRLK
binding result (crystal structure): binds
